# Laboratory results: ChEMBL document CHEMBL1123963, “Conformational preference for the binding of biaryl substrates and inhibitors to the active site of phenylethanolamine N-methyltransferase” (J Med Chem, 1988)
# T1: Phenylethanolamine N-methyltransferase (Bos taurus, UniProt P10938)
# T1 sequence (P10938 whole entry): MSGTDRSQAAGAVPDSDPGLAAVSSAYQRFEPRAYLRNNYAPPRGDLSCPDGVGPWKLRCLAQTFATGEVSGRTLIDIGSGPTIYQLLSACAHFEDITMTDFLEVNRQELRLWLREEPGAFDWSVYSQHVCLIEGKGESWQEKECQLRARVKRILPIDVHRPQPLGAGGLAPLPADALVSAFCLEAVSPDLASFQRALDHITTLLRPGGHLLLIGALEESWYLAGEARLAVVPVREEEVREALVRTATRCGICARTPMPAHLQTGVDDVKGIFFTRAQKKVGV
# What was measured:
# [1] = target: T1, Phenylethanolamine N-methyltransferase; experiment: In vitro inhibition of compound towards phenylethanolamine N-methyltransferase(PNMT) isolated from bovine adrenal glands
# Outline: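 Inhibition was measured on bovine adrenal PNMT partially purified through the isoelectric precipitation step. The radiochemical assay used phosphate buffer (pH 8.0) with unlabeled and [methyl-3H]AdoMet, 30 min at 37 °C. It was quenched with pH 10 borate buffer and extracted into toluene-isoamyl alcohol (7:3). Ki came from at least three inhibitor concentrations with phenylethanolamine as the variable substrate; compounds were tested as hydrochloride salts.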
# [2] = Activity of the substrate is measured as the ratio of 100*Vmax/Km
# Outline: (§1)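 Bovine adrenal PNMT, purified through the isoelectric precipitation step, was used. The radiochemical assay contained phosphate buffer (pH 8.0), unlabeled AdoMet, [methyl-3H]AdoMet and enzyme, incubated 30 min at 37 °C. It was stopped with borate buffer (pH 10) and extracted into toluene-isoamyl alcohol (7:3). Km and Vmax came from at least five concentrations of the variable substrate; compounds were tested as hydrochloride salts.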
# [3] = substrate: NCC(O)c1ccc2c(c1)Cc1ccccc1-2; experiment: (§2) In vitro enzyme kinetics (PNMT) of the compound expressed as Michaelis constant isolated from bovine adrenal glands; outline: as §1
# [4] = substrate: NCC(O)c1cccc2c1Cc1ccccc1-2; experiment: as §2; outline: as §1
# [5] = substrate: NC[C@@H](O)c1ccccc1; experiment: as §2; outline: as §1
# [6] = substrate: NCC(O)c1ccc(-c2ccccc2)cc1; experiment: as §2; outline: as §1
# [7] = substrate: NCC(O)c1ccc2c(c1)Cc1ccccc1-2; experiment: (§3) In vitro enzyme kinetics (PNMT)of the compound expressed as turnover rate isolated from bovine adrenal glands; outline: as §1
# [8] = substrate: NCC(O)c1cccc2c1Cc1ccccc1-2; experiment: as §3; outline: as §1
# [9] = substrate: NC[C@@H](O)c1ccccc1; experiment: as §3; outline: as §1
# [10] = substrate: NCC(O)c1ccc(-c2ccccc2)cc1; experiment: as §3; outline: as §1
# [11] = substrate: NCC(O)c1cccc(-c2ccccc2)c1; experiment: as §3; outline: as §1
molecule,measurement,setting,value
CC(N)c1ccc2c(c1)Cc1ccccc1-2 (stereo unspecified),Ki,[1],185 µM
NCC(O)c1cccc2c1Cc1ccccc1-2 (stereo unspecified),Ratio,[2],0.015
CC(N)c1cccc2c1Cc1ccccc1-2 (stereo unspecified),Ki,[1],4.14 µM
NCC(O)c1ccc(-c2ccccc2)cc1 (stereo unspecified),Ratio,[2],5.2
NC[C@@H](O)c1ccccc1,Ratio,[2],3.1
NCC(O)c1cccc(-c2ccccc2)c1 (stereo unspecified),Ratio,[2],0.07
NCC(O)c1ccc2c(c1)Cc1ccccc1-2 (stereo unspecified),Ratio,[2],6.7
"Phenylethanolamine N-methyltransferase (Bos taurus), P10938 (protein) MSGTDRSQAAGAVPDSDPGLAAVSSAYQRFEPRAYLRNNYAPPRGDLSCPDGVGPWKLRCLAQTFATGEVSGRTLIDIGSGPTIYQLLSACAHFEDITMTDFLEVNRQELRLWLREEPGAFDWSVYSQHVCLIEGKGESWQEKECQLRARVKRILPIDVHRPQPLGAGGLAPLPADALVSAFCLEAVSPDLASFQRALDHITTLLRPGGHLLLIGALEESWYLAGEARLAVVPVREEEVREALVRTATRCGICARTPMPAHLQTGVDDVKGIFFTRAQKKVGV",Km,[3],26.3 µM
same,Km,[4],297 µM
same,Km,[5],70 µM
same,Km,[6],82 µM
same,Vmax (nM min-1 (mg of protein)-1),[7],1.76
same,Vmax (nM min-1 (mg of protein)-1),[8],0.046
same,Vmax (nM min-1 (mg of protein)-1),[9],2.2
same,Vmax (nM min-1 (mg of protein)-1),[10],4.3
same,Vmax (nM min-1 (mg of protein)-1),[11],0.46
